This note sets out measurements from ChEMBL document CHEMBL1221316, “Synthesis of new oxathiazinane dioxides and their in vitro cancer cell growth inhibitory activity” (Bioorg Med Chem Lett, 2010).

The test system of assay [1] is SK-BR-3. The assay can be described thus: Cytotoxicity against human SKBR3 cells assessed as cell viability at 50 uM after 72 hrs by MTS assay. It counts as functional. Particulars: SK-BR-3, 72 h, read-out: Activity. The method, boiled down: (§1)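 SKBR3 breast cancer cells were exposed to compound for 72 h. Viability was measured by MTS and reported as % viability at each of five concentrations: 6.25, 12.5, 25, 50 and 100. A viability-versus-concentration plot was also made.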
On the technique in general: Tetrazolium assays rely on reduction of a dye to a coloured formazan, in cell work by metabolically active cells.

Assay [2] deals with SK-BR-3. The assay can be described thus: Cytotoxicity against human SKBR3 cells assessed as cell viability at 6.25 uM after 72 hrs by MTS assay. The format is functional. As to conditions: SK-BR-3, 72 h, read-out: Activity. The method, boiled down: as §1
Assay [3] deals with SK-BR-3. The experiment in a line: Cytotoxicity against human SKBR3 cells assessed as cell viability at 25 uM after 72 hrs by MTS assay. The format is functional. As to conditions: SK-BR-3, 72 h, read-out: Activity. In short, it runs like this:
as §1

The test system of assay [4] is SK-BR-3. The assay can be described thus: Cytotoxicity against human SKBR3 cells assessed as cell viability at 100 uM after 72 hrs by MTS assay. It counts as functional. Particulars: SK-BR-3, 72 h, read-out: Activity. In short, it runs like this: as §1
Assay [5] relates to SK-BR-3. The assay can be described thus: Cytotoxicity against human SKBR3 cells assessed as cell viability at 12.5 uM after 72 hrs by MTS assay. It counts as functional. Particulars: SK-BR-3, 72 h, read-out: Activity. In short, it runs like this:
as §1

Assay [6] has as its system SK-BR-3. The experiment in a line: Cytotoxicity against human SKBR3 cells after 72 hrs by MTS assay. As to conditions: SK-BR-3, 72 h. It counts as functional, cell-based. In short, it runs like this: as §1

`O=S1(=O)COC[C@@H](COCc2ccccc2)N1`: in the assay on SK-BR-3 [1], the viability at 50 µM is 80%. The viability at 6.25 µM in the assay with SK-BR-3 [2] worked out at 100%. The viability at 25 µM in the assay on SK-BR-3 [3] worked out at 100%. In addition, the viability at 100 µM in the assay with SK-BR-3 [4] was found to be 16%. The viability at 12.5 µM in the assay with SK-BR-3 [5] came to 100%.
In the case of `O=S1(=O)COC[C@H](COCc2ccccc2)N1`, in the assay with SK-BR-3 [1], the viability at 50 µM was 51%. Moreover, the viability at 6.25 µM with SK-BR-3 [2] was 100%. Besides, the viability at 25 µM with SK-BR-3 [3] is 78%. Also, the viability at 100 µM in the assay with SK-BR-3 [4] was found to be 22%. For the same compound, in the assay with SK-BR-3 [5], the viability at 12.5 µM is 94%.
Consider `O=S1(=O)COC[C@@H](COCc2ccc(-c3ccccc3)cc2)N1`, for which the viability at 50 µM in the assay with SK-BR-3 [1] stood at 44%. The viability at 6.25 µM in the assay on SK-BR-3 [2] is 75%. Also, the viability at 25 µM with SK-BR-3 [3] came out at 75%. For the same compound, the viability at 100 µM in the assay on SK-BR-3 [4] worked out at 46%. In addition, the viability at 12.5 µM with SK-BR-3 [5] was found to be 75%.
Usually IC50 stands for the point on the concentration scale where inhibition reaches its midpoint. As to `O=S1(=O)COC[C@@H](COCc2ccc(-c3ccc(CBr)cc3)cc2)N1`, the viability at 50 µM in the assay with SK-BR-3 [1] came to 10%. Moreover, the viability at 6.25 µM in the assay on SK-BR-3 [2] amounted to 66%. Besides, the viability at 25 µM in the assay on SK-BR-3 [3] is 10%. The compound further had an IC50 with SK-BR-3 [6] of 10 µM. Further, the viability at 100 µM with SK-BR-3 [4] came to 10%. Further, in the assay with SK-BR-3 [5], the viability at 12.5 µM was found to be 34%.
On to `O=S1(=O)COC[C@H](COCc2ccc(-c3ccc(CBr)cc3)cc2)N1`, for which the viability at 50 µM with SK-BR-3 [1] amounted to 18%. Also, in the assay with SK-BR-3 [2], the viability at 6.25 µM was determined as 99%. The viability at 25 µM in the assay with SK-BR-3 [3] stood at 26%. This compound showed an IC50 in the assay with SK-BR-3 [6] of 10 µM. Moreover, the viability at 100 µM in the assay with SK-BR-3 [4] turned out to be 20%. The viability at 12.5 µM in the assay with SK-BR-3 [5] was 81%.
For `O=S1(=O)COC[C@@H](COCc2ccccc2)N1Cc1ccccc1`, in the assay on SK-BR-3 [1], the viability at 50 µM is 83%. Besides, the viability at 6.25 µM in the assay with SK-BR-3 [2] was 89%. Further, the viability at 25 µM with SK-BR-3 [3] was determined as 88%. The viability at 100 µM in the assay with SK-BR-3 [4] stood at 82%. Moreover, the viability at 12.5 µM in the assay on SK-BR-3 [5] turned out to be 82%.
As to `O=S1(=O)COC[C@H](COCc2ccccc2)N1Cc1ccccc1`, the viability at 50 µM with SK-BR-3 [1] is 87%. The viability at 6.25 µM with SK-BR-3 [2] was 81%. Moreover, the viability at 25 µM with SK-BR-3 [3] worked out at 82%. Besides, in the assay on SK-BR-3 [4], the viability at 100 µM is 96%. In addition, the viability at 12.5 µM in the assay with SK-BR-3 [5] stood at 80%.
As for `CCCCCCCC/C=C\CCCCCCCCOC[C@@H]1COCS(=O)(=O)N1Cc1ccccc1`, the viability at 50 µM in the assay with SK-BR-3 [1] came out at 100%. Moreover, the viability at 6.25 µM in the assay on SK-BR-3 [2] amounted to 100%. In the assay on SK-BR-3 [3], the viability at 25 µM amounted to 99%. In addition, the viability at 100 µM in the assay on SK-BR-3 [4] is 100%. The viability at 12.5 µM in the assay with SK-BR-3 [5] was determined as 100%.
Turning to `CCCCCCCC/C=C\CCCCCCCCOC[C@H]1COCS(=O)(=O)N1Cc1ccccc1`, the viability at 50 µM with SK-BR-3 [1] came to 82%. Also, the viability at 6.25 µM with SK-BR-3 [2] is 71%. In addition, the viability at 25 µM in the assay on SK-BR-3 [3] amounted to 81%. Moreover, in the assay on SK-BR-3 [4], the viability at 100 µM was 96%. Besides, the viability at 12.5 µM with SK-BR-3 [5] amounted to 81%.
With `O=S1(=O)COC[C@@H](COCc2ccc(F)cc2)N1Cc1ccccc1`, the viability at 50 µM with SK-BR-3 [1] came out at 99%. In the assay on SK-BR-3 [2], the viability at 6.25 µM is 93%. For the same compound, the viability at 25 µM in the assay with SK-BR-3 [3] came to 88%. In addition, in the assay on SK-BR-3 [4], the viability at 100 µM is 96%. Moreover, in the assay on SK-BR-3 [5], the viability at 12.5 µM was found to be 86%.
On to `COc1cccc(COC[C@@H]2COCS(=O)(=O)N2Cc2ccccc2)c1`, for which, in the assay with SK-BR-3 [1], the viability at 50 µM worked out at 96%. For the same compound, the viability at 6.25 µM in the assay on SK-BR-3 [2] was determined as 100%. In addition, the viability at 25 µM with SK-BR-3 [3] came out at 100%. Also, the viability at 100 µM in the assay on SK-BR-3 [4] turned out to be 89%. Besides, the viability at 12.5 µM with SK-BR-3 [5] amounted to 100%.
As for `O=C(OC[C@@H]1COCS(=O)(=O)N1Cc1ccccc1)c1ccccc1`, the viability at 50 µM in the assay on SK-BR-3 [1] was found to be 89%. For the same compound, in the assay with SK-BR-3 [2], the viability at 6.25 µM amounted to 81%. Also, the viability at 25 µM in the assay with SK-BR-3 [3] worked out at 88%. The viability at 100 µM in the assay on SK-BR-3 [4] worked out at 100%. The viability at 12.5 µM in the assay with SK-BR-3 [5] worked out at 98%.
For `CN1[C@H](COCc2ccccc2)COCS1(=O)=O`, in that order: 83%, 85%, 88%, 82% and 81%.
Consider `CCCCCCCC/C=C\CCCCCCCCOC[C@@H]1COCS(=O)(=O)N1C`, for which the viability at 50 µM in the assay with SK-BR-3 [1] stood at 65%. Further, the viability at 6.25 µM in the assay with SK-BR-3 [2] came out at 72%. Further, the viability at 25 µM in the assay with SK-BR-3 [3] was determined as 65%. The viability at 100 µM with SK-BR-3 [4] worked out at 65%. Also, the viability at 12.5 µM with SK-BR-3 [5] stood at 71%.
Consider `CN1[C@H](COCc2ccc(-c3ccccc3)cc2)COCS1(=O)=O`, for which the viability at 50 µM with SK-BR-3 [1] worked out at 61%. Further, in the assay with SK-BR-3 [2], the viability at 6.25 µM was 89%. Further, the viability at 25 µM with SK-BR-3 [3] amounted to 60%. Moreover, in the assay with SK-BR-3 [4], the viability at 100 µM stood at 52%. Also, in the assay on SK-BR-3 [5], the viability at 12.5 µM came to 66%.
For `CN1[C@H](COCc2ccc3ccccc3c2)COCS1(=O)=O`, in that order: 74%, 81%, 73%, 74% and 82%.
